The list is not random: actives were taken first. Their share in the collection is about 0.59%.
zfTRPN1 agonist: zebrafish TRPN1 (NompC) channel agonism; 0.18% of 220,000 active; activation, % at 3 µM; HEK293 zebrafish TRPN1-YFP, Fluo-8 calcium fluorescence; 100% = response to 87 µM carbachol; AID 1424;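 active = activation above its plate's cutoff, the mean activation of test wells on that plate plus 3 SD, cut at about 19% in these data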
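Control set: carbachol 87 µM as high control, DMSO as low control; system: HEK293 stable line with zebrafish TRPN1-YFP; read-out: % activation versus carbachol response; detection: intracellular calcium fluorescence with Fluo-8; doses: single test compound dose, 3 µM nominal, 0.3% DMSO; schedule: dye 1 h 37 °C plus 30 min RT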
TRPML3 ag: agonists of human TRPML3 channel. Q8TDD5. HEK293 TRPML3-YFP, Fluo-8 calcium fluorescence; 100% = the carbachol control signal. activation, % at 3 µM. 0.29% of 220,000 active. AID 1448;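 active = activation above its plate's cutoff, the mean activation of the plate's test wells plus 3 SD, cut at about 12% in these data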
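Test system: TRPML3-YFP stable HEK293 cells. Doses: single point at 3 µM. Incubation: dye loading 1 h 37 °C then 30 min ambient, 125 s read. Signal: Fluo-8 calcium dye fluorescence, ex 470-495, em 515-575 nm. Measure: percent activation from peak-to-basal fluorescence ratio, scaled between DMSO and carbachol.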
V1R ag counter: activates human V1a receptor in oxytocin agonist counter-screen. P37288. CHO-V1R cells, Fluo-8 calcium fluorescence, agonist mode; 0% DMSO, 100% 3 nM vasopressin. activation, % at 3 µM. 0.25% of 320,000 active;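 active = activation above the mean activation of all tested compounds plus 3 SD, per screening run, cut at about 20% in these data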;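 also: signal is peak over basal fluorescence ratio across a 100 second FLIPR read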
Target sequence (P37288 whole entry, looked up): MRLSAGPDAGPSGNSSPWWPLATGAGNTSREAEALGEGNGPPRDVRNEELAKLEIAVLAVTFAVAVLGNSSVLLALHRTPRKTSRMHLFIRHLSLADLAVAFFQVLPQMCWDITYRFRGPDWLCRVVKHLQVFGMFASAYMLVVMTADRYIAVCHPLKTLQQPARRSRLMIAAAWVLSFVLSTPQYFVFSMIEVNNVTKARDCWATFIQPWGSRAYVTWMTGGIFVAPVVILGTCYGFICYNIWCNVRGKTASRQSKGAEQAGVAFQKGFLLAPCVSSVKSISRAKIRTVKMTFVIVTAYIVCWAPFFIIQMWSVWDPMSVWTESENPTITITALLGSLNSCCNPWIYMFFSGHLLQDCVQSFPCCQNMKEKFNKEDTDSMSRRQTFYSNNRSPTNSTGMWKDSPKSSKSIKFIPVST
OXTR agonist: agonists of human oxytocin receptor | 0.32% of 320,000 active | CHO-OTR cells, Fluo-8 calcium fluorescence; normalized: DMSO 0%, oxytocin 100% | P30559 | activation, % at 3 µM | AID 2435;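 active = activation above the mean of all tested compounds plus 3 SD, cutoff set per screening run, cut at about 20% in these data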;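 also: peak over basal fluorescence ratio from a 100 s FLIPR kinetic read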
OXTR potentiate: potentiators of human oxytocin receptor. 0.061% of 320,000 active. P30559. activation, % at 3 µM. CHO-OTR cells, Fluo-8 calcium fluorescence, potentiator mode; 0% = oxytocin EC15, 100% = EC100;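 active = activation above that plate's cutoff, the mean activation of tested compounds plus 3 SD, cut at about 6.6% in these data, passing the limit was not always enough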
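Assay system: CHO-OTR cells, human receptor / Also added: oxytocin at about EC15, sub-maximal agonist stimulus / Dosing: single dose, 3.0 µM nominal final compound concentration / Incubation: 6 min pre-incubation, 100 s read / Technique: Fluo-8 calcium dye fluorescence / Read-out: % activation vs EC15 and EC100 oxytocin / Benchmarks: EC15 oxytocin low, 75 nM oxytocin high / Replicates: singlicate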
Of the large screens only hits and unclear results are named; the others gave an inactive call.

CC1OC(C[N+](C)(C)C)CC1O (stereo not drawn)	none (no result: zfTRPN1 agonist, TRPML3 ag)
Cc1cc(C)n(-c2ccc(NN=C(C#N)C#N)cc2)n1	zfTRPN1 agonist 31.9, TRPML3 ag 17.6
CC(C)[C@H]1C(=O)O[C@H](C(C)C)C(=O)N(C)[C@@H](C(C)C)C(=O)O[C@H](C(C)C)C(=O)N(C)[C@@H](C(C)C)C(=O)O[C@H](C(C)C)C(=O)N1C	zfTRPN1 agonist 36.2, TRPML3 ag 19.7
COC(=O)C1=C(c2ccc(C(C)=O)cc2)C[C@@H]2CC[C@H]1N2C(=O)NCc1ccc(C(F)(F)F)cc1	V1R ag counter 33.0, OXTR agonist 44.6 (no result: zfTRPN1 agonist, TRPML3 ag)
Cc1cc(OC(C)C(=O)N[C@H](C(=O)O)c2ccccc2)c2c3c(c(=O)oc2c1)CCC3 (stereo partly drawn)	none (no result: zfTRPN1 agonist, TRPML3 ag)
O=C1NC(=O)N(c2ccccc2F)C(=O)/C1=C/c1ccc(Sc2nc3ccccc3[nH]2)o1	zfTRPN1 agonist 43.0, TRPML3 ag 46.1, V1R ag counter 28.0, OXTR agonist 39.0
O=C(c1ccc(F)cc1)C(Cc1ccccc1)N1CCCCC1 (stereo not drawn)	none
CCN(CC)c1ccc(C=C2C(=O)N(C)C(=S)N(C)C2=O)o1	none
COc1ccc2c3c([nH]c2c1)C(C)=NCC3	none
COC1=CC2C3Cc4ccc(OC)c(O)c4C2(CCN3C)CC1=O (stereo not drawn)	none (no result: zfTRPN1 agonist, TRPML3 ag)
ClCCOCOCCCl	none (no result: zfTRPN1 agonist, TRPML3 ag)
O=C1NC(=O)N(c2cccc(Cl)c2)C(=O)/C1=C\c1ccc(Sc2nc3ccccc3[nH]2)o1	zfTRPN1 agonist 19.9, TRPML3 ag 13.7, V1R ag counter 57.3, OXTR agonist 59.1
CCN(CC)c1ccc(/C=C2\C(=O)NC(=S)N(C)C2=O)o1	V1R ag counter 23.0, OXTR agonist 22.1
O=C(CCCN1CCC2(CC1)C(=O)NCN2c1ccccc1)c1ccc(F)cc1	zfTRPN1 agonist 53.4, TRPML3 ag 49.7, V1R ag counter 28.2, OXTR agonist 41.5
CC(C)c1ccc(-n2c(O)c(C=NCCN3CCNCC3)c(=O)[nH]c2=S)cc1	none (no result: zfTRPN1 agonist, TRPML3 ag)
COC(=O)C1=C(c2ccccc2)C[C@@H]2CC[C@H]1N2C(=O)NCc1ccc(C(F)(F)F)cc1	none (no result: zfTRPN1 agonist, TRPML3 ag)
O=C1NC(=O)N(c2ccccc2)C(=O)/C1=C/c1ccc(Sc2ccccc2)o1	none
CC1=NCCc2c1[nH]c1cc(O)ccc21	V1R ag counter 29.7, OXTR agonist 42.9 (no result: zfTRPN1 agonist, TRPML3 ag)
CC(=O)OCC[N+](C)(C)C	zfTRPN1 agonist 75.2, TRPML3 ag 99.8
COC(=O)C1=C(c2cc3ccccc3s2)C[C@@H]2CC[C@H]1N2C(=O)N1CCCC1	none (no result: zfTRPN1 agonist, TRPML3 ag)
C[C@H]1OC[C@@H](C[N+](C)(C)C)O1	zfTRPN1 agonist 71.4, TRPML3 ag 98.9
Cc1cc(=O)[nH]c(CCl)n1	none
C[CH2][Hg][S]c1ccccc1C(=O)O	OXTR potentiate 12.1 (no result: zfTRPN1 agonist, TRPML3 ag)
CCN1/C(=C\C=C\C2=[N+](CC)c3ccccc3C2(C)C)C(C)(C)c2ccccc21	zfTRPN1 agonist 316.8, TRPML3 ag 158.5, V1R ag counter 459.4, OXTR agonist 443.4
N#CC(C#N)=NNc1ccc(-n2ccc(C(F)(F)F)n2)cc1	zfTRPN1 agonist 27.4, TRPML3 ag 23.3, OXTR agonist 24.4
O=C1NC(=O)C(CCc2ccncc2)(CCc2ccncc2)C(=O)N1Cc1ccccc1	none
CCCCCn1c(=O)c(C(=O)Nc2ncccc2C)c(O)c2ccccc21	V1R ag counter 39.0, OXTR agonist 53.7 (no result: zfTRPN1 agonist, TRPML3 ag)
CCC1C=CC=CC[C@H](C)[C@@H](O)[C@](C)(O)C(=O)[C@@H](C)[C@H](O)[C@@H](C)C(=O)[C@H](C)[C@@H](O)[C@H](C)C=CC(=O)OC2[C@@H](C)C(CC1)OC1(CC[C@@H](C)C(C[C@H](C)O)O1)[C@@H]2C (stereo partly drawn)	none (no result: zfTRPN1 agonist, TRPML3 ag)
CCOc1cccc(CNCCc2c(C)[nH]c3ccc(OC(F)(F)F)cc23)c1O	V1R ag counter 29.4, OXTR agonist 39.5 (no result: zfTRPN1 agonist, TRPML3 ag)
COc1ccc(-n2c(O)c(/C=C/C=Nc3ccccc3)c(=O)[nH]c2=O)cc1	zfTRPN1 agonist 42.6, TRPML3 ag 26.7, V1R ag counter 43.0, OXTR agonist 80.3
O=C(CCc1ccccc1)N1C[C@H]2C[C@@H](C1)c1cccc(=O)n1C2	none (no result: zfTRPN1 agonist, TRPML3 ag)
CN[C@@H]1C[C@@H](c2ccc(Cl)c(Cl)c2)c2ccccc21	OXTR agonist 27.8
